High-throughput results from PubChem BioAssay.
Dynein cargo inh – dynein cargo transport inhibition. z-score, hits read low. 0.47% of 220,000 active. 3617.4 mouse cells, GR-EGFP nuclear translocation imaging; test concentration mostly 20 µM; stimulated with dexamethasone, 1 µM; stronger effect = lower value;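 active = plate z-score of nuclear minus cytoplasmic receptor signal below a set negative limit, without overly bright fluorescence or cell loss, cut at about -3.5 in these data, passing the limit was not always enough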;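 note: z-score of nuclear minus cytoplasmic ring GR-EGFP intensity difference per well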
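medium = tetracycline-free induction medium containing charcoal-stripped FBS | also added = 1.0 µM final dexamethasone stimulus | schedule = 48 h induction, 1 h compound, 30 min dex at 37 °C | technique = fixed, Hoechst-stained cells imaged at 10x for EGFP | measure = GR-EGFP nuclear translocation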
MT stabilize HCS – stabilizes microtubules in HeLa cells; HeLa tubulin immunostaining HCS, 24 h; share of cells brighter than vehicle mean+2SD; % tubulin-high responders, % at 10 µM; 0.83% of 200,000 active; AID 2205;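 active = plate Z-score above 3 for both tubulin-high and condensed-nucleus cell shares, with cell loss under 80%, at 10 µM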;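 note: anti alpha tubulin signal scored within the nucleus-defined area of each cell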
CHOP inhibitor – inhibitors of CHOP induction in ER stress response | AID 2732 | 3.8% of 220,000 active | inhibition, % at 10 µM | CHO-K1 CHOP-promoter luciferase, tunicamycin-induced, 15-18 h;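 active = compounds that reduced the stress-induced luciferase reporter signal by more than about 70% of percent inhibition, limit read from the data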;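 note: 0% = tunicamycin plus vehicle and 100% = wells without tunicamycin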
Lmaj promast – reduces viability of Leishmania major promastigotes; resazurin fluorescence viability; inhibition, % at 10 µM; 9% of 200,000 active; AID 1063; in the data active = inhibition above about 50%;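 note: promastigotes grown with compound for 44 hours at 28 °C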
bCat nuc transl – beta-catenin nuclear translocation modulation; HeLa beta-catenin nuclear translocation, immunofluorescence imaging; nuclear translocation activity, % at 5 µM; AID 1665; 0.3% of 190,000 active;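 active = nuclear translocation activity above 50% at 5 µM, with a well cell count of 50 or more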;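 note: per-cell ratio of nuclear to cytoplasmic median beta-catenin stain intensity; plate controls were DMSO negative control for no effect and GSK-3 inhibitor IX positive control for full effect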
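Test system: human HeLa cells, native beta-catenin. Compound dosing: 5 µM primary single dose, 0.1% DMSO, 0.02–20 µM confirmation series. Incubation: compound exposure 24 h at 37°C. Detection: beta-catenin immunostaining with DAPI counterstain, 20x imaging, 6 fields/well. Read-out basis: Nuclear/cytoplasmic beta-catenin signal ratio, % activation.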
Autophagy mod – alters autophagy in cells; MEF GFP-LC3 puncta imaging; test concentration mostly 10 µM; calls only at 10 µM (by protocol); 0.98% of 190,000 active; AID 463193;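 active = percentage of spot-positive cells more than 3 SD above its plate mean, without a fluorescence outlier flag or 80% toxicity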;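 note: spot-positive cell cutoff set from DMSO-treated cells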
The depositor's hits bear a star; i = inactive; . = no result given; + = active, no number. A selection: hits, their analogues and other compounds. The true share with any hit is near 12%.

SMILES	Dynein cargo inh	MT stabilize HCS	CHOP inhibitor	Lmaj promast	bCat nuc transl	Autophagy mod
Cc1cc(C)c(C)c(OCCCOc2cccc3cccnc23)c1	0.016	2	81*	25	0	i
COc1cccc(CNCCO)c1OCc1ccc(Cl)cc1	-0.59	1	7	6	-5	i
O=C(O)CCC(NC(=O)c1ccccc1C(=O)O)C(=O)O (stereo not given)	.	.	0	.	.	.
CC1(c2ccccc2)CC(C)(C)N(C(=O)C2CCCO2)c2ccccc21 (stereo not given)	0.38	1	-22	87*	.	i
CCCCCCCCCCCC(=O)NC1CCS(=O)(=O)C1 (stereo not given)	-1.2	7	5	7	0	i
Cc1ccc(C(=O)NCCSC2CCCCC2)cc1S(=O)(=O)Nc1ccccc1	0.15	4	23	97*	-1	i
Cc1cccc(NC(=S)N2CCC(N(C)CC3CCCO3)CC2)c1C (stereo not given)	0.36	2	8	82*	.	i
CC1(C)CC(=O)C2=C(C1)N(CC1CCCO1)C(=O)C2(NC(=O)c1cccnc1)C(F)(F)F (stereo not given)	-0.32	3	21	-7	-2	i
CC1(C)CC2(CCO1)C(Nc1ccccc1)=NC(=S)N2CC(N)=O (stereo not given)	1	.	6	.	5	.
Cc1c(N=c2scc(-c3ccccc3)n2C)c(=O)n(-c2ccccc2)n1C	-0.48	5	30	27	1	i
O=C(/C=C/c1ccccc1Cl)c1ccc[nH]1	0.75	4	-24	74*	.	i
CCc1cccc(OCCCn2ccnc2)c1	-0.78	1	8	95*	0	i
COc1cc(NC(=O)C2CCCCC2)c(OC)cc1NC(=O)c1ccco1	-0.94	2	-4	11	1	i
CC1CCCCC1NC(=O)/C(C#N)=C/c1ccc(F)c(F)c1 (stereo not given)	-0.95	1	57	96*	.	i
FC(F)(F)c1cccc(N2CCN(Cc3ccoc3)CC2)c1	-0.19	2	45	93*	.	i
Cc1ccc(NC2=C(Cl)C(=O)c3ccccc3C2=O)cc1	0.66	7	7	9	-2	i
CN1/C(=C\P(=O)(N(C)C)N(C)C)C(C)(C)c2ccccc21	-0.33	3	5	99*	-3	i
CC(C)(C)NC(=O)c1cccc(NC(=O)CSc2ccccc2)c1	-0.26	1	25	77*	0	i
Cc1ccc(S(=O)(=O)N2CCCCC2)cc1NC(=O)COc1ccccc1F	-0.14	4	4	5	-5	i
COc1ccccc1Nc1nc(-c2sc(NC(=O)c3ccco3)nc2C)cs1	0.15	27	38	100*	50	i
COc1ccc(/C=C/c2nc(N)nc(-c3ccccc3O)n2)cc1	0.086	6	78*	21	-2	i
COc1cccc(C2CC(c3cccc(Br)c3)n3nc(N)nc3N2)c1 (stereo not given)	-0.68	6	-5	75*	2	i
CC(=O)Nc1ccc(NC(=O)COc2ccc([N+](=O)[O-])cc2)cc1	3.5	2	-15	0	-1	i
Cc1ccc2c(c1)[nH]c1c(N3CCN(Cc4ccc5c(c4)OCO5)CC3)ncnc12	.	.	.	.	1	.
CCOC(=O)/C(=C\c1ccc([N+](=O)[O-])o1)NC(=O)c1ccccc1	3	1	-3	99*	.	+
SMILES	Dynein cargo inh	MT stabilize HCS	CHOP inhibitor	Lmaj promast	bCat nuc transl	Autophagy mod
CCCC(=Nc1ccc(N)cc1)C1=C(O)C(C(=O)OC)C(C)(C)CC1=O (stereo not given)	-0.75	3	10	1	1	i
CCOc1ccc(OCC)c(NC(=O)CN2CCN(c3cccc(C)c3)C(C)C2)c1 (stereo not given)	0.69	43*	30	3	0	i
CC(C)(C)C(=O)Nc1cccc(-c2cc(-c3c(Cl)cccc3Cl)no2)c1	0.046	.	43	.	-1	.
CCOC(=O)C1(Cc2ccccc2C(F)(F)F)CCN(CCCn2cccn2)CC1	-1.1	1	-12	88*	3	i
CN(Cc1ccc(O)cc1)C1CCCCC1	-0.12	3	4	93*	-2	i
Cc1ccc(CN2CCN(/N=C/c3cc([N+](=O)[O-])ccc3Cl)CC2)cc1	0.37	2	24	8	-3	i
Cc1ccc(CN(CC(=O)N/N=C/c2ccco2)S(=O)(=O)c2ccc(C)cc2)cc1	-0.19	1	-1	-4	-1	i
Cc1nc(SCCOc2ccccc2F)[nH]c(=O)c1Cc1ccccc1	1.4	4	18	1	-2	i
Cc1ccc(C2CC(c3ccc(NS(C)(=O)=O)cc3)=NN2C(=O)c2ccco2)cc1 (stereo not given)	-0.7	3	11	-4	-1	i
FC(F)(F)c1cccc(-c2nc3nc(Cl)c(Cl)nc3[nH]2)c1	1.8	.	74*	.	1	.
CC(C)CCNC(=O)c1ccc(CS(=O)(=O)Cc2ccccc2F)o1	-0.42	2	-14	-5	2	i
O/N=C/c1ccc(-c2cc(Cl)ccc2Cl)o1	1	2	96*	67*	0	i
CN1CCN(CCCCOc2ccc(F)cc2)CC1	-0.71	3	39	-5	-2	i
CSc1ccc(/C=C/C(=O)c2ccc(NC(C)=O)cc2)cc1	0.67	5	-14	57*	-1	i
COc1ccc(-c2n(CC(=O)OC3CC(C)CCC3C(C)C)c3ccccc3[n+]2C)cc1 (stereo not given)	0.98	6	87*	101*	3	+
N#Cc1nc(Cc2cccc3ccccc23)oc1NCCCN1CCOCC1	-0.41	6	31	20	-3	i
CCN(CC)C(=O)Cn1cc(C(=O)C2CC2)c2ccccc21	-0.076	1	2	0	-2	i
O=C(Nc1ccc(Cl)cc1Cl)NC1CCN(S(=O)(=O)c2ccc(F)cc2)CC1	-1	.	81*	.	0	.
COCCn1c(C)cc(C2=NNC(=NC3CC3)SC2)c1C	1.5	2	103*	18	-1	i
COc1ccc(NS(=O)(=O)c2cccc(NC(=O)NC3CCCCC3)c2)cc1	0.43	3	21	99*	-2	i
